According to paper PMC6519384 (Andrology, 2018):

Experiments:
[1] = test system: blood esterases; test: Ex vivo addition of DMAU to blood in different blood collection tubes; type: in vitro ADME, human; conditions: for Reduction of conversion of DMAU to DMA in NaF tubes: NaF 15 mg/mL blood; for Reduction of conversion of DMAU to DMA in NaF tubes / DMA level: 60 min at RT; for DMA level: plain tube
How it was run: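 Freshly drawn venous whole blood from healthy men is split into 2 mL aliquots in plain or esterase-inhibitor tubes, in duplicate. DMAU in methanol is added to 125–1000 ng/mL and held 30 or 60 min at 4 °C or 60 min at 23 °C before centrifugation. DMA is extracted twice with MTBE/hexane (50:50) and run by LC‑MS/MS. Duplicates are averaged and results given as % difference vs plain tube under the same conditions.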

[2] = Single oral dose of 200 mg DMAU in healthy men; type: in vivo, human; conditions: oral 200 mg DMAU
How it was run: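 Fifteen healthy men took 200 mg DMAU orally after a meal, in castor oil/benzyl benzoate or as capsule powder. Ten blood draws over 24 h went into plain tubes (kept at RT) and NaF‑containing tubes (4 °C), each held 30 min before centrifugation. DMA and DMAU were measured by LC‑MS/MS. The plain minus NaF‑EDTA DMA difference was regressed on average DMAU, split at 10 ng/mL.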

[3] = DMAU added to serum with increasing NaF, DMA measured; type: in vitro ADME, human; conditions: Table S1, Experiment 3
[4] = DMAU 300 ng/mL, K2EDTA (1.8 mg/mL) tube, 30 min 4 °C
[5] = DMAU 300 ng/mL, K2EDTA (1.8 mg/mL) tube, 60 min 4 °C
[6] = DMAU 300 ng/mL, K2EDTA (1.8 mg/mL) tube, 60 min RT
[7] = DMAU 300 ng/mL, NaF (1.5 mg/mL) + Na2EDTA (3 mg/mL) tube, 30 min 4 °C
[8] = DMAU 300 ng/mL, NaF (1.5 mg/mL) + Na2EDTA (3 mg/mL) tube, 60 min 4 °C
[9] = DMAU 300 ng/mL, NaF (5 mg/mL) + K2Oxalate (4 mg/mL) tube, 60 min 4 °C
[10] = DMAU 300 ng/mL, NaF (5 mg/mL) + K2Oxalate (4 mg/mL) tube, 60 min RT
[11] = DMAU 300 ng/mL, P800 tube, 30 min 4 °C
[12] = DMAU 300 ng/mL, P800 tube, 60 min 4 °C
[13] = DMAU 300 ng/mL, P800 tube, 60 min RT
[14] = DMAU 600 ng/mL, K2EDTA (1.8 mg/mL) tube, 30 min 4 °C
[15] = DMAU 600 ng/mL, K2EDTA (1.8 mg/mL) tube, 60 min 4 °C
[16] = DMAU 600 ng/mL, K2EDTA (1.8 mg/mL) tube, 60 min RT
[17] = DMAU 600 ng/mL, NaF (1.5 mg/mL) + Na2EDTA (3 mg/mL) tube, 30 min 4 °C
[18] = DMAU 600 ng/mL, NaF (1.5 mg/mL) + Na2EDTA (3 mg/mL) tube, 60 min 4 °C
[19] = DMAU 600 ng/mL, NaF (1.5 mg/mL) + Na2EDTA (3 mg/mL) tube, 60 min RT
[20] = DMAU 600 ng/mL, NaF (5 mg/mL) + K2Oxalate (4 mg/mL) tube, 30 min 4 °C
[21] = DMAU 600 ng/mL, NaF (5 mg/mL) + K2Oxalate (4 mg/mL) tube, 60 min 4 °C
[22] = DMAU 600 ng/mL, NaF (5 mg/mL) + K2Oxalate (4 mg/mL) tube, 60 min RT
[23] = DMAU 600 ng/mL, P800 tube, 30 min 4 °C
[24] = DMAU 600 ng/mL, P800 tube, 60 min 4 °C
[25] = DMAU 600 ng/mL, P800 tube, 60 min RT

With `CCCCCCCCCCC(=O)O[C@H]1CC[C@H]2[C@H]3[C@H]([C@@H](C)C[C@]12C)[C@H]1CCC(=O)C=C1C[C@H]3C` [DMAU, dimethandrolone undecanoate] the “Reduction of conversion of DMAU to DMA in NaF tubes” value (“Reduction of conversion of DMAU” below) ([1]; DMAU 125 ng/mL) was 72%, the DMA level ([1]; DMAU 125 ng/mL) was 1.57 ng/mL and the “Reduction of conversion of DMAU” value ([1]; DMAU 250 ng/mL) was 61.3%. The DMA level ([1]; DMAU 250 ng/mL) was 2.79 ng/mL, the “% difference vs. Plain” value [1, 4] was −56.1% and the DMA [1, 4] was 1.4 ng/mL. For the same molecule, the “% difference vs. Plain” value [1, 5] was −76.5%, the DMA [1, 5] was 1.4 ng/mL and the “% difference vs. Plain” value [1, 6] was “+15.2%”. For the same molecule, the DMA [1, 6] was 9.7 ng/mL, the “% difference vs. Plain” value [1, 7] was −80.6% and the DMA [1, 7] was 0.6 ng/mL. For the same molecule, the “% difference vs. Plain” value [1, 8] was −77.3%, the DMA [1, 8] was 1.3 ng/mL and the DMA ([1]; DMAU 300 ng/mL, NaF (5 mg/mL) + K2Oxalate (4 mg/mL) tube, 30 min 4 °C) was “LLOQ”. For the same molecule, the “% difference vs. Plain” value [1, 9] was −82.2%, the DMA [1, 9] was 1 ng/mL and the “% difference vs. Plain” value [1, 10] was −31.9%. For the same molecule, the DMA [1, 10] was 5.7 ng/mL, the “% difference vs. Plain” value [1, 11] was −78.1% and the DMA [1, 11] was 0.7 ng/mL. The “% difference vs. Plain” value [1, 12] was −84.2%, the DMA [1, 12] was 0.9 ng/mL and the “% difference vs. Plain” value [1, 13] was −20.6%. It also gave a DMA [1, 13] of 6.7 ng/mL, a DMA ([1]; DMAU 300 ng/mL, Plain tube, 30 min 4 °C) of 3.3 ng/mL and a DMA ([1]; DMAU 300 ng/mL, Plain tube, 60 min 4 °C) of 5.9 ng/mL. For the same molecule, the DMA ([1]; DMAU 300 ng/mL, Plain tube, 60 min RT) was 8.4 ng/mL, the “Reduction of conversion of DMAU” value ([1]; DMAU 500 ng/mL) was 54.3% and the DMA level ([1]; DMAU 500 ng/mL) was 5.54 ng/mL. For the same molecule, the “% difference vs. Plain” value [1, 14] was −17.1%, the DMA [1, 14] was 1.2 ng/mL and the “% difference vs. Plain” value [1, 15] was −46.4%. The DMA [1, 15] was 2.3 ng/mL, the “% difference vs. Plain” value [1, 16] was “+13.4%” and the DMA [1, 16] was 16.5 ng/mL. The “% difference vs. Plain” value [1, 17] was −30.0%, the DMA [1, 17] was 1 ng/mL and the “% difference vs. Plain” value [1, 18] was −43.5%. The DMA [1, 18] was 2.4 ng/mL, the “% difference vs. Plain” value [1, 19] was −29.4% and the DMA [1, 19] was 10.2 ng/mL. The “% difference vs. Plain” value [1, 20] was −38.7%, the DMA [1, 20] was 0.9 ng/mL and the “% difference vs. Plain” value [1, 21] was −72.7%. For the same molecule, the DMA [1, 21] was 1.2 ng/mL, the “% difference vs. Plain” value [1, 22] was −34.1% and the DMA [1, 22] was 9.6 ng/mL. For the same molecule, the “% difference vs. Plain” value [1, 23] was −42.5%, the DMA [1, 23] was 0.9 ng/mL and the “% difference vs. Plain” value [1, 24] was −67.1%. For the same molecule, the DMA [1, 24] was 1.4 ng/mL, the “% difference vs. Plain” value [1, 25] was −25.9% and the DMA [1, 25] was 10.8 ng/mL. It also gave a DMA ([1]; DMAU 600 ng/mL, Plain tube, 30 min 4 °C) of 1.5 ng/mL, a DMA ([1]; DMAU 600 ng/mL, Plain tube, 60 min 4 °C) of 4.3 ng/mL and a DMA ([1]; DMAU 600 ng/mL, Plain tube, 60 min RT) of 14.5 ng/mL. The “Reduction of conversion of DMAU” value ([1]; DMAU 1000 ng/mL) was 48.8%, the DMA level ([1]; DMAU 1000 ng/mL) was 8.82 ng/mL and the “Reduction of overestimation of DMA by collecting blood into NaF tubes” value ([1]; increasing amounts of DMAU added to blood) was 30–85%. For the same molecule, the “Difference in DMA concentrations between plain and NaF‐EDTA tubes” value ([2]; DMAU concentrations above 10 ng/mL) was 22%, the “Mean difference in DMA concentrations between plain and NaF‐EDTA tubes” value ([2]; DMAU concentrations below 10 ng/mL) was about 0% and the “Conversion of DMAU to DMA in serum” value [3] was “no conversion”.
